Measured values taken from ChEMBL document CHEMBL1158526, “Labeled 3-aryl-4-indolylmaleimide derivatives and their potential as angiogenic PET biomarkers” (Bioorg Med Chem, 2010).

Columns and labels:
[1] = Biodistribution in tumor of nude mouse bearing human U87MG tumor at 197 +/- 16 uCi, iv after 30 mins; format: ADME, organism-based, Neoplasm; details: in vivo, 0.5 h
How it was run: (§1)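 Male nude Hsd-Athymic Nude-nu mice (10–12 weeks) with subcutaneous 293/KDR tumors (1.5–2 × 10⁶ cells, 7–21 days) or U87MG.wt EGFR tumors (1.5–4 × 10⁶ cells with 20% Matrigel, 4–20 days). The [¹¹C] tracer was given via the lateral tail vein in 10% ethanol/saline (1.1 ± 0.3 Ci/µmol; 225 ± 11 µL). At 30 or 60 min, blood was drawn from the orbital sinus and organs were excised, weighed and gamma-counted; results are %ID/g, n = 10–12.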

Blood [2] = test: Biodistribution in blood of nude mouse bearing human U87MG tumor at 197 +/- 16 uCi, iv after 60 mins; format: ADME, organism-based; details: in vivo, 1 h; how it was run: as §1
Muscle tissue [3] = test: Biodistribution in muscle of nude mouse bearing human U87MG tumor at 197 +/- 16 uCi, iv after 30 mins; format: ADME, organism-based; details: in vivo, 0.5 h; how it was run: as §1
Zone of skin [4] = test: Biodistribution in skin of nude mouse bearing human 293/KDR tumor at 197 +/- 16 uCi, iv after 60 mins; format: ADME, organism-based; details: in vivo, 1 h; how it was run: as §1
Muscle tissue [5] = test: Biodistribution in muscle of nude mouse bearing human 293/KDR tumor at 197 +/- 16 uCi, iv after 60 mins; format: ADME, organism-based; details: in vivo, 1 h; how it was run: as §1
[6] = Biodistribution in tumor of nude mouse bearing human U87MG tumor at 197 +/- 16 uCi, iv after 60 mins; format: ADME, organism-based, Neoplasm; details: in vivo, 1 h; how it was run: as §1
Liver [7] = test: Biodistribution in liver of nude mouse bearing human U87MG tumor at 197 +/- 16 uCi, iv after 60 mins; format: ADME, organism-based; details: in vivo, 1 h; how it was run: as §1
[8] = Biodistribution in tumor of nude mouse bearing human 293/KDR tumor at 197 +/- 16 uCi, iv after 30 mins; format: ADME, organism-based, Neoplasm; details: in vivo, 0.5 h; how it was run: as §1
Bone [9] = test: Biodistribution in bone of nude mouse bearing human 293/KDR tumor at 197 +/- 16 uCi, iv after 30 mins; format: ADME, organism-based, Bone element; details: in vivo, 0.5 h; how it was run: as §1
Zone of skin [10] = test: Biodistribution in skin of nude mouse bearing human 293/KDR tumor at 197 +/- 16 uCi, iv after 30 mins; format: ADME, organism-based; details: in vivo, 0.5 h; how it was run: as §1
[11] = Metabolic stability in mouse liver microsome assessed as intact compound at 2 to 3 mCi after 15 mins by RP-HPLC; format: ADME; details: liver microsomes, read-out: Stability
How it was run: (§2)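 Tracer (2–3 mCi in 100 µL ethanol) was preincubated with 0.5 mg/mL mouse hepatic microsomes in PBS pH 7.4 at 37 °C for 5 min. Reactions were started with 0.25 mM NADPH and sampled at 0–60 min. Aliquots were loaded on a celite plug and eluted with ethanol, and intact tracer was measured by RP-HPLC.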

Blood [12] = test: Metabolic stability in human blood assessed as residual radioactivity at 300 uCi after 30 mins by RP-HPLC; format: ADME, tissue-based; details: 0.5 h
How it was run: (§3)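 Fresh human EDTA blood, 1 mL aliquots, was preincubated at 37 °C for 15 min. About 300 µCi of the [¹¹C] tracer was added and samples were held for 0, 30 or 60 min. Samples were centrifuged, and the plasma was extracted with cold THF/ACN (30:70) and centrifuged again. The extract was analysed by RP-HPLC and by RP-TLC (40:60 H₂O:ACN) with phosphor imaging; n = 3.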

Bone [13] = test: Biodistribution in bone of nude mouse bearing human 293/KDR tumor at 197 +/- 16 uCi, iv after 60 mins; format: ADME, organism-based, Bone element; details: in vivo, 1 h; how it was run: as §1
Kidney [14] = test: Biodistribution in kidney of nude mouse bearing human U87MG tumor at 197 +/- 16 uCi, iv after 30 mins; format: ADME, organism-based; details: in vivo, 0.5 h; how it was run: as §1
Zone of skin [15] = test: Biodistribution in skin of nude mouse bearing human U87MG tumor at 197 +/- 16 uCi, iv after 30 mins; format: ADME, organism-based; details: in vivo, 0.5 h; how it was run: as §1
Muscle tissue [16] = test: Biodistribution in muscle of nude mouse bearing human U87MG tumor at 197 +/- 16 uCi, iv after 60 mins; format: ADME, organism-based; details: in vivo, 1 h; how it was run: as §1
Zone of skin [17] = test: Biodistribution in skin of nude mouse bearing human U87MG tumor at 197 +/- 16 uCi, iv after 60 mins; format: ADME, organism-based; details: in vivo, 1 h; how it was run: as §1
[18] = Biodistribution in tumor of nude mouse bearing human 293/KDR tumor at 197 +/- 16 uCi, iv after 60 mins; format: ADME, organism-based, Neoplasm; details: in vivo, 1 h; how it was run: as §1
Blood [19] = test: Biodistribution in blood of nude mouse bearing human 293/KDR tumor at 197 +/- 16 uCi, iv after 60 mins; format: ADME, organism-based; details: in vivo, 1 h; how it was run: as §1
Kidney [20] = test: Biodistribution in kidney of nude mouse bearing human 293/KDR tumor at 197 +/- 16 uCi, iv after 30 mins; format: ADME, organism-based; details: in vivo, 0.5 h; how it was run: as §1
[21] = Metabolic stability in mouse liver microsome assessed as intact compound at 2 to 3 mCi after 30 mins by RP-HPLC; format: ADME; details: liver microsomes, read-out: Stability; how it was run: as §2
Liver [22] = test: Biodistribution in liver of nude mouse bearing human 293/KDR tumor at 197 +/- 16 uCi, iv after 30 mins; format: ADME, organism-based; details: in vivo, 0.5 h; how it was run: as §1
Blood [23] = test: Metabolic stability in human blood assessed as residual radioactivity at 300 uCi after 60 mins by RP-HPLC; format: ADME, tissue-based; details: 1 h; how it was run: as §3
Blood [24] = test: Biodistribution in blood of nude mouse bearing human U87MG tumor at 197 +/- 16 uCi, iv after 30 mins; format: ADME, organism-based; details: in vivo, 0.5 h; how it was run: as §1
Muscle tissue [25] = test: Biodistribution in muscle of nude mouse bearing human 293/KDR tumor at 197 +/- 16 uCi, iv after 30 mins; format: ADME, organism-based; details: in vivo, 0.5 h; how it was run: as §1
Liver [26] = test: Biodistribution in liver of nude mouse bearing human 293/KDR tumor at 197 +/- 16 uCi, iv after 60 mins; format: ADME, organism-based; details: in vivo, 1 h; how it was run: as §1
Liver [27] = test: Biodistribution in liver of nude mouse bearing human U87MG tumor at 197 +/- 16 uCi, iv after 30 mins; format: ADME, organism-based; details: in vivo, 0.5 h; how it was run: as §1
Blood [28] = test: Biodistribution in blood of nude mouse bearing human 293/KDR tumor at 197 +/- 16 uCi, iv after 30 mins; format: ADME, organism-based; details: in vivo, 0.5 h; how it was run: as §1
[29] = Metabolic stability in mouse liver microsome assessed as intact compound at 2 to 3 mCi after 45 mins by RP-HPLC; format: ADME; details: liver microsomes, read-out: Stability; how it was run: as §2
[30] = Octanol-phosphate buffered saline partition coefficient, log D at pH 7.4; format: physicochemical
How it was run: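 About 200 µCi of the [¹¹C] tracer was taken up in 5 mL n-octanol and mixed with 1 mL phosphate buffer (pH 7.4, 100 mM), a 5:1 octanol:buffer ratio. The mixture was vortexed for 2 min, the phases were separated, and each phase was measured for radioactivity.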

Kidney [31] = test: Biodistribution in kidney of nude mouse bearing human 293/KDR tumor at 197 +/- 16 uCi, iv after 60 mins; format: ADME, organism-based; details: in vivo, 1 h; how it was run: as §1
Bone [32] = test: Biodistribution in bone of nude mouse bearing human U87MG tumor at 197 +/- 16 uCi, iv after 60 mins; format: ADME, organism-based, Bone element; details: in vivo, 1 h; how it was run: as §1
Kidney [33] = test: Biodistribution in kidney of nude mouse bearing human U87MG tumor at 197 +/- 16 uCi, iv after 60 mins; format: ADME, organism-based; details: in vivo, 1 h; how it was run: as §1
Bone [34] = test: Biodistribution in bone of nude mouse bearing human U87MG tumor at 197 +/- 16 uCi, iv after 30 mins; format: ADME, organism-based, Bone element; details: in vivo, 0.5 h; how it was run: as §1
[35] = molecular target: Vascular endothelial growth factor receptor 2 (Homo sapiens, UniProt P35968); test: Inhibition of VEGFR2 after 80 mins by radiometric protein kinase assay
How it was run: (§4)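 Radiometric [γ-33P]-ATP kinase assay with poly(Glu,Tyr) 4:1 substrate. Reaction run 80 min at 30 °C, stopped with 2% H3PO4 and washed with 0.9% NaCl. 33Pi incorporation counted by microplate scintillation. IC50 from 12 concentrations tested in triplicate, with Z'-factor used as plate control.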

[36] = molecular target: Mast/stem cell growth factor receptor Kit (Homo sapiens, UniProt P10721); test: Inhibition of KIT after 80 mins by radiometric protein kinase assay
How it was run: (§5)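 The substrate was Poly(Glu,Tyr)4:1. 12 concentrations were run in triplicate with 1% final DMSO, at 30 °C for 80 min. Reactions were stopped with 2% H₃PO₄, washed with 0.9% NaCl, and ³³P incorporation was read by scintillation counting.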

[37] = molecular target: Vascular endothelial growth factor receptor 1 (Homo sapiens, UniProt P17948); test: Inhibition of VEGFR1 after 80 mins by radiometric protein kinase assay; how it was run: as §4
Angiopoietin-1 receptor = Angiopoietin-1 receptor (Homo sapiens, UniProt Q02763); test: Inhibition of TIE2 after 80 mins by radiometric protein kinase assay
How it was run: (§6)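 Radiometric [γ-33P]-ATP kinase assay with poly(Ala,Glu,Lys,Tyr) 6:2:5:1 substrate. Incubated 30 °C for 80 min, then stopped with 2% H3PO4 and washed with 0.9% NaCl. 33Pi incorporation read by scintillation counting. IC50 from 12 concentrations in triplicate; plate quality checked by Z'-factor.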

[38] = molecular target: Platelet-derived growth factor receptor beta (Homo sapiens, UniProt P09619); test: Inhibition of PDGFRbeta after 80 mins by radiometric protein kinase assay
[39] = molecular target: Vascular endothelial growth factor receptor 3 (Homo sapiens, UniProt P35916); test: Inhibition of VEGFR3 after 80 mins by radiometric protein kinase assay; how it was run: as §4
[40] = molecular target: Insulin-like growth factor 1 receptor (Homo sapiens, UniProt P08069); test: Inhibition of IGF1R after 80 mins by radiometric protein kinase assay; how it was run: as §4
[41] = molecular target: Platelet-derived growth factor receptor alpha (Homo sapiens, UniProt P16234); test: Inhibition of PDGFRalpha after 80 mins by radiometric protein kinase assay; how it was run: as §6
[42] = molecular target: Epidermal growth factor receptor (Homo sapiens, UniProt P00533); test: Inhibition of EGFR after 80 mins by radiometric protein kinase assay
[43] = molecular target: Receptor tyrosine-protein kinase erbB-2 (Homo sapiens, UniProt P04626); test: Inhibition of ERBB2 after 80 mins by radiometric protein kinase assay; how it was run: as §5
Chain of Receptor tyrosine-protein kinase erbB-2 (P04626 whole entry): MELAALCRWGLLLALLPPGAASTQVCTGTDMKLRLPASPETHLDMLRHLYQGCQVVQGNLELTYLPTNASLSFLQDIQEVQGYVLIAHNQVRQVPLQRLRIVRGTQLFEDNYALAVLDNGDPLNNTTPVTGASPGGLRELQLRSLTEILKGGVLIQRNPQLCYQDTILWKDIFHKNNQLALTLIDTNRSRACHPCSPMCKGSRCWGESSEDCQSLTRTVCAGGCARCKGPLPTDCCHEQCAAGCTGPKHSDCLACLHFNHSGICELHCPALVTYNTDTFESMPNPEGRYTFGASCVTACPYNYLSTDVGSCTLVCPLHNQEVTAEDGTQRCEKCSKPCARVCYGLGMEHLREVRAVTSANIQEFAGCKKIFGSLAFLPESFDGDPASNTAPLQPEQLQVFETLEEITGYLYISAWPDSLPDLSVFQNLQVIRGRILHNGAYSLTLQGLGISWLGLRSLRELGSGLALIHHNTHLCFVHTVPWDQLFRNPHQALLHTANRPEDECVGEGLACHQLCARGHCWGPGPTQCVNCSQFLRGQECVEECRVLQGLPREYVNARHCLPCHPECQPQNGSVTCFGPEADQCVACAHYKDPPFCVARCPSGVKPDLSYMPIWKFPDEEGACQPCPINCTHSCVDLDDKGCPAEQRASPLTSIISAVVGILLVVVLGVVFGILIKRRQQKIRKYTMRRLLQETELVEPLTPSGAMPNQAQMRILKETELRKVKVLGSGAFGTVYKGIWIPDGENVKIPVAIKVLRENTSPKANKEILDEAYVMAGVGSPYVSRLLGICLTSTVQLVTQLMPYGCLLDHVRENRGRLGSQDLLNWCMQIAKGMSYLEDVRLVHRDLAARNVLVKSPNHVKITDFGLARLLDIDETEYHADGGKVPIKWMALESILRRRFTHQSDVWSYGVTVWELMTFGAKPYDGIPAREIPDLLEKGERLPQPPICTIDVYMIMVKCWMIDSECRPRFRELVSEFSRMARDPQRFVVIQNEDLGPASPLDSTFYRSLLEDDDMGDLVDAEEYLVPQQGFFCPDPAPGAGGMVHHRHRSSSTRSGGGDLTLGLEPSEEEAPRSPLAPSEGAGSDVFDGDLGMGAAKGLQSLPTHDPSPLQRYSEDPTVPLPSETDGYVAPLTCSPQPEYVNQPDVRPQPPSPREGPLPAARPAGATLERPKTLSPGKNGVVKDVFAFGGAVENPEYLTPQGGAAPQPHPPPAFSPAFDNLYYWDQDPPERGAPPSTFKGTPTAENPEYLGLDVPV

Chain of Mast/stem cell growth factor receptor Kit (P10721 whole entry): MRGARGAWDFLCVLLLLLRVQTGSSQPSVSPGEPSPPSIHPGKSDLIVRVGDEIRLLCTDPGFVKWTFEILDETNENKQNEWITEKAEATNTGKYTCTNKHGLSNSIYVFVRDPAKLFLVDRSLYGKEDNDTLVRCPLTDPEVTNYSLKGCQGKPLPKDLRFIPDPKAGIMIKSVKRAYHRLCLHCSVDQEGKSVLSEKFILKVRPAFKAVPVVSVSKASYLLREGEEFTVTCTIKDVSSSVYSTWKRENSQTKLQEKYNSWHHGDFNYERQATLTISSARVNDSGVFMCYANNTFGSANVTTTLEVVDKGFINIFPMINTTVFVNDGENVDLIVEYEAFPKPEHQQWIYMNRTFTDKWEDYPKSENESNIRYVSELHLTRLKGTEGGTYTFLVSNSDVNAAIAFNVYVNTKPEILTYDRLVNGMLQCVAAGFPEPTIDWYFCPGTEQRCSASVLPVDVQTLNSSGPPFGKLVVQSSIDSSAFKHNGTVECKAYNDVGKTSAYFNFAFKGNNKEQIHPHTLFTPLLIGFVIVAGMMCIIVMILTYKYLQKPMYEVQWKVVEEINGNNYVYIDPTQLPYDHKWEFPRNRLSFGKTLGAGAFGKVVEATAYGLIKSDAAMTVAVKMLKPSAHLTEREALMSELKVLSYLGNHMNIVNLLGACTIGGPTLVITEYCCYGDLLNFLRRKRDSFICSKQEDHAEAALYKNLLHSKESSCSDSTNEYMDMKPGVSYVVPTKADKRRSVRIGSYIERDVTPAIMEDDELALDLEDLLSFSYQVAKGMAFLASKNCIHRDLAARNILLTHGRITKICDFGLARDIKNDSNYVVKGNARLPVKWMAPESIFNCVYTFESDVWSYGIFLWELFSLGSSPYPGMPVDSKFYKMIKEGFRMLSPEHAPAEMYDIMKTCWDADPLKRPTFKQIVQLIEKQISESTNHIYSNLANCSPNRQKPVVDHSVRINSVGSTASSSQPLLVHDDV
Chain of Angiopoietin-1 receptor (Q02763 whole entry): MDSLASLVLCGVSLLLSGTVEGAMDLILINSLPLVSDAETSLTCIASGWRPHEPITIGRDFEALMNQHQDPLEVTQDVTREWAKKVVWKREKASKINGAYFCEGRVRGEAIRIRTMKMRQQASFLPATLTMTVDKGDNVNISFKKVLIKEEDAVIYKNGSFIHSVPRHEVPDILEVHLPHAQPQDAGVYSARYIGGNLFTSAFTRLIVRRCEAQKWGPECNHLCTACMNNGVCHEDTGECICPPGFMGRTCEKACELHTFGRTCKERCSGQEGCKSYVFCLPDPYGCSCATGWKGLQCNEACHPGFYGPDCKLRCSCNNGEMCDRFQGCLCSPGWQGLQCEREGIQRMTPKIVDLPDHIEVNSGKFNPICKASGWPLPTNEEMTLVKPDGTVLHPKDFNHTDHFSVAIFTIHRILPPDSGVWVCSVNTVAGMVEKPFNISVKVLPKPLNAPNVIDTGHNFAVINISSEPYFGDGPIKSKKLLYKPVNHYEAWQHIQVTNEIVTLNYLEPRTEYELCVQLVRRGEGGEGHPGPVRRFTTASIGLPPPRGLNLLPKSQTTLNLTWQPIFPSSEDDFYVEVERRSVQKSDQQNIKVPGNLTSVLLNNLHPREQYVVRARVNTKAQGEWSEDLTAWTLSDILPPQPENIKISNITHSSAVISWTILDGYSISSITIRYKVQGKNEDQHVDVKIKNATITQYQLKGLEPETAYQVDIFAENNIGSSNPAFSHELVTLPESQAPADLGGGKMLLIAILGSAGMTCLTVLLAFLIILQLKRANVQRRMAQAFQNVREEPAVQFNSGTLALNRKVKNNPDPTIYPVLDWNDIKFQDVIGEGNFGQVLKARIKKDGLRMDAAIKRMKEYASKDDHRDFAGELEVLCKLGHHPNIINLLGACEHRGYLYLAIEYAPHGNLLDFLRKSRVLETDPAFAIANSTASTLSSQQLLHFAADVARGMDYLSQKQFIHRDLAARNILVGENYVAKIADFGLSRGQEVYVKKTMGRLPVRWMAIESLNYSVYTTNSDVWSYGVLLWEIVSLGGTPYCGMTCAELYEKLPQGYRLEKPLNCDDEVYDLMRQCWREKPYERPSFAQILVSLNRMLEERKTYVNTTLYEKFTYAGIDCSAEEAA
Chain of Vascular endothelial growth factor receptor 3 (P35916 whole entry): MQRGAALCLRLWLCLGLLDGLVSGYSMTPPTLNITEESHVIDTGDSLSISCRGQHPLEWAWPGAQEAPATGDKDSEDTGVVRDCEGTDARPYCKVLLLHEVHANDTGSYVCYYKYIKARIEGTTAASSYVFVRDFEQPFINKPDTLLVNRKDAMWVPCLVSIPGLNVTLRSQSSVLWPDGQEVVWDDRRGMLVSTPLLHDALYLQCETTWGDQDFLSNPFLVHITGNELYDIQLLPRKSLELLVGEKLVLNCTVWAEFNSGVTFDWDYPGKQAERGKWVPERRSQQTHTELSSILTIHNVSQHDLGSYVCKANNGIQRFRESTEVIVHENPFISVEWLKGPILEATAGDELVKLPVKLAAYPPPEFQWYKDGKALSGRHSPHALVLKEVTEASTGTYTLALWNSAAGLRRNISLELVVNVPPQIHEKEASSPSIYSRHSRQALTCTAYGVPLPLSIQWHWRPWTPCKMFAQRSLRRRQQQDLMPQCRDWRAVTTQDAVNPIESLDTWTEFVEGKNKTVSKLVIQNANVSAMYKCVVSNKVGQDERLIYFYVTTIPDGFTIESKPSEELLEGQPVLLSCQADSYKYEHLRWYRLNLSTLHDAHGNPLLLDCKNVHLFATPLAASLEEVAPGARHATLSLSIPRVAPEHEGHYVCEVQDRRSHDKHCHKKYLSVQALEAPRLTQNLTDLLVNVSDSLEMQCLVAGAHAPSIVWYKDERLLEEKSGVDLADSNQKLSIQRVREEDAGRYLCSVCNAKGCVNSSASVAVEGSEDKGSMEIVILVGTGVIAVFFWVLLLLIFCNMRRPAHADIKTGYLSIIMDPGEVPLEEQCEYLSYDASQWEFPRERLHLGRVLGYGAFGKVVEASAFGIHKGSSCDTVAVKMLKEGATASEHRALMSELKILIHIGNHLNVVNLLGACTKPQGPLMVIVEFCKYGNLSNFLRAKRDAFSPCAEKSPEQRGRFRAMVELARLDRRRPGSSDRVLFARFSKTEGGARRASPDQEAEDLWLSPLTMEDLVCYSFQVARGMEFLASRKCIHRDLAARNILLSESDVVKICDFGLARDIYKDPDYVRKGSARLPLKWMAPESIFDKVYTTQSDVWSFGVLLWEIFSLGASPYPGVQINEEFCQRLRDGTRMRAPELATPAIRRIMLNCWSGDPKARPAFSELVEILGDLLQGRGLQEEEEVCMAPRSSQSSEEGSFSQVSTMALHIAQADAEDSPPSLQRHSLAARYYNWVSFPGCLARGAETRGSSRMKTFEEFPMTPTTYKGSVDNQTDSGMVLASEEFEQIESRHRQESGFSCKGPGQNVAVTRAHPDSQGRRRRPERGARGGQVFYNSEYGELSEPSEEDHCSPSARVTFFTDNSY

COc1cc(C2=C(c3c[nH]c4ccccc34)C(=O)NC2=O)cc(OC)c1O[11CH3]
Stability [1]: 0.33 % ID/g | Stability (Blood [2]): 0.29 % ID/g | Stability (Muscle tissue [3]): 0.17 % ID/g | Stability (Zone of skin [4]): 0.14 % ID/g | Stability (Muscle tissue [5]): 0.08 % ID/g | Stability [6]: 0.17 % ID/g | Stability (Liver [7]): 1.68 % ID/g | Stability [8]: 0.3 % ID/g | Stability (Bone [9]): 0.15 % ID/g | Stability (Zone of skin [10]): 0.38 % ID/g | remaining at 0.25 h [11]: 40% | Stability (Blood [12]): 61 % ID/g | Stability (Bone [13]): 0.09 % ID/g | Stability (Kidney [14]): 2.24 % ID/g | Stability (Zone of skin [15]): 0.41 % ID/g | Stability (Muscle tissue [16]): 0.09 % ID/g | Stability (Zone of skin [17]): 0.21 % ID/g | Stability [18]: 0.14 % ID/g | Stability (Blood [19]): 0.19 % ID/g | Stability (Kidney [20]): 2.29 % ID/g | remaining at 0.5 h [21]: 25% | Stability (Liver [22]): 2.89 % ID/g | Stability (Blood [23]): 62 % ID/g | Stability (Blood [24]): 0.38 % ID/g | Stability (Muscle tissue [25]): 0.2 % ID/g | Stability (Liver [26]): 2.95 % ID/g | Stability (Liver [27]): 2.64 % ID/g | Stability (Blood [28]): 0.36 % ID/g | remaining at 0.75 h [29]: 16% | logD [30]: 1.99 | Stability (Kidney [31]): 0.8 % ID/g | Stability (Bone [32]): 0.11 % ID/g | Stability (Kidney [33]): 0.79 % ID/g | Stability (Bone [34]): 0.19 % ID/g

COc1cc(C2=C(c3c[nH]c4ccc(Br)cc34)C(=O)NC2=O)cc(OC)c1OC
IC50 [35]: 22.5 nM | IC50 [36]: 3220 nM | IC50 [37]: 72.4 nM | IC50 (Angiopoietin-1 receptor): 2370 nM | IC50 [38]: 900 nM | IC50 [39]: 21 nM | IC50 [40]: 4240 nM | IC50 [41]: 1160 nM | IC50 [42]: 5800 nM | IC50 [43]: 13300 nM
